Experimental data from ChEMBL document CHEMBL1143324, “New N-substituted 9-azabicyclo[3.3.1]nonan-3alpha-yl phenylcarbamate analogs as sigma2 receptor ligands: synthesis, in vitro characterization, and evaluation as PET imaging and chemosensitization agents” (Bioorg Med Chem, 2009).

Assays:
Blood [1] = assay: Biodistribution in iv dosed mouse EMT6 cells bearing BALB/c mouse blood after 1 hr; assay type: ADME, organism-based; conditions: in vivo
Method in brief: (§1)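 Female BALB/c mice were implanted s.c. in the scapular region with ~5×10^5 EMT-6 cells in PBS 11 days earlier, giving tumors of ~100-150 mg. The 18F tracer (~20 µCi per 150 µL, in 10% ethanol/90% water) was given via tail vein, and mice were killed at 5 min, 30 min, 1 h or 2 h. Tissues were weighed and gamma-counted against a diluted injected-dose standard, giving %ID/g.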

[2] = Ratio of drug level in tumor to muscle of […] EMT6 cells bearing BALB/c mouse after 30 mins; assay type: ADME, cell-based; conditions: emt6, 0.5 h
[3] = Ratio of drug level in tumor to muscle of […] EMT6 cells bearing BALB/c mouse after 1 hr; assay type: ADME, cell-based; conditions: emt6, 1 h
Heart [4] = assay: Biodistribution in iv dosed mouse EMT6 cells bearing BALB/c mouse heart after 5 mins; assay type: ADME, organism-based; conditions: in vivo; method in brief: as §1
[5] = Ratio of drug level in tumor to blood of mouse EMT6 cells bearing BALB/c mouse after 5 mins; assay type: ADME, cell-based; conditions: emt6, 5 min
Method in brief: (§2)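 Tumor-to-tissue ratios were calculated from %ID/g values at 5 min, 30 min, 1 h and 2 h. The 18F tracer (~20 µCi, tail vein, 10% ethanol/90% water) was given to female BALB/c mice bearing s.c. EMT-6 tumors (~5×10^5 cells implanted 11 days prior; ~100-150 mg). Tissues were gamma-counted against a diluted standard of the injected dose.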

Brain [6] = assay: Biodistribution in iv dosed mouse EMT6 cells bearing BALB/c mouse brain after 30 mins; assay type: ADME, organism-based; conditions: in vivo, 0.5 h; method in brief: as §1
[7] = Ratio of drug level in tumor to muscle of mouse EMT6 cells bearing BALB/c mouse after 5 mins; assay type: ADME, cell-based; conditions: emt6, 5 min; method in brief: as §2
Liver [8] = assay: Biodistribution in iv dosed mouse EMT6 cells bearing BALB/c mouse liver after 30 mins; assay type: ADME, organism-based; conditions: in vivo, 0.5 h; method in brief: as §1
[9] = Ratio of drug level in tumor to muscle of […] EMT6 cells bearing BALB/c mouse after 2 hrs; assay type: ADME, cell-based; conditions: emt6, 2 h
Kidney = assay: Biodistribution in iv dosed mouse EMT6 cells bearing BALB/c mouse kidney after 1 hr; assay type: ADME, organism-based; conditions: in vivo; method in brief: as §1
Blood [10] = assay: Biodistribution in iv dosed mouse EMT6 cells bearing BALB/c mouse blood after 30 mins; assay type: ADME, organism-based; conditions: in vivo, 0.5 h; method in brief: as §1
[11] = Ratio of drug level in tumor to blood of mouse EMT6 cells bearing BALB/c mouse after 2 hrs; assay type: ADME, cell-based; conditions: emt6, 2 h; method in brief: as §2
Bone = assay: Biodistribution in iv dosed mouse EMT6 cells bearing BALB/c mouse bone after 2 hrs; assay type: ADME, organism-based, Bone element; conditions: in vivo; method in brief: as §1
[12] = Ratio of drug level in tumor to muscle of mouse EMT6 cells bearing BALB/c mouse after 2 hrs; assay type: ADME, cell-based; conditions: emt6, 2 h; method in brief: as §2
[13] = Ratio of drug level in tumor to muscle of […] EMT6 cells bearing BALB/c mouse after 5 mins; assay type: ADME, cell-based; conditions: emt6, 5 min
[14] = Ratio of drug level in tumor to fat of mouse EMT6 cells bearing BALB/c mouse after 1 hr; assay type: ADME, cell-based; conditions: emt6, 1 h; method in brief: as §2
[15] = Ratio of drug level in tumor to blood of mouse EMT6 cells bearing BALB/c mouse after 1 hr; assay type: ADME, cell-based; conditions: emt6, 1 h; method in brief: as §2
[16] = Biodistribution in tumor of iv dosed mouse EMT6 cells bearing BALB/c mouse after 5 mins; assay type: ADME, organism-based, Neoplasm; conditions: in vivo; method in brief: as §1
[17] = Biodistribution in tumor of iv dosed mouse EMT6 cells bearing BALB/c mouse after 2 hrs; assay type: ADME, organism-based, Neoplasm; conditions: in vivo; method in brief: as §1
[18] = Ratio of drug level in tumor to fat of mouse EMT6 cells bearing BALB/c mouse after 30 mins; assay type: ADME, cell-based; conditions: emt6, 0.5 h; method in brief: as §2
Muscle tissue [19] = assay: Biodistribution in iv dosed mouse EMT6 cells bearing BALB/c mouse muscle after 30 mins; assay type: ADME, organism-based; conditions: in vivo, 0.5 h; method in brief: as §1
Muscle tissue [20] = assay: Biodistribution in iv dosed mouse EMT6 cells bearing BALB/c mouse muscle after 1 hr; assay type: ADME, organism-based; conditions: in vivo; method in brief: as §1
Liver [21] = assay: Biodistribution in iv dosed mouse EMT6 cells bearing BALB/c mouse liver after 5 mins; assay type: ADME, organism-based; conditions: in vivo; method in brief: as §1
[22] = Ratio of drug level in tumor to muscle of mouse EMT6 cells bearing BALB/c mouse after 1 hr; assay type: ADME, cell-based; conditions: emt6, 1 h; method in brief: as §2
[23] = Ratio of drug level in tumor to fat of mouse EMT6 cells bearing BALB/c mouse after 2 hrs; assay type: ADME, cell-based; conditions: emt6, 2 h; method in brief: as §2
Brain [24] = assay: Biodistribution in iv dosed mouse EMT6 cells bearing BALB/c mouse brain after 1 hr; assay type: ADME, organism-based; conditions: in vivo; method in brief: as §1
[25] = Ratio of drug level in tumor to fat of mouse EMT6 cells bearing BALB/c mouse after 5 mins; assay type: ADME, cell-based; conditions: emt6, 5 min; method in brief: as §2
Heart [26] = assay: Biodistribution in iv dosed mouse EMT6 cells bearing BALB/c mouse heart after 30 mins; assay type: ADME, organism-based; conditions: in vivo, 0.5 h; method in brief: as §1
[27] = Ratio of drug level in tumor to muscle of mouse EMT6 cells bearing BALB/c mouse after 30 mins; assay type: ADME, cell-based; conditions: emt6, 0.5 h; method in brief: as §2
[28] = Ratio of drug level in tumor to blood of mouse EMT6 cells bearing BALB/c mouse after 30 mins; assay type: ADME, cell-based; conditions: emt6, 0.5 h; method in brief: as §2
[29] = biological target: Sigma non-opioid intracellular receptor 1 (Cavia porcellus, UniProt Q60492); assay: Displacement of [3H](+)-pentazocine from sigma 1-type opioid receptor in guinea pig brain homogenates; assay type: tissue-based
Chain of Sigma non-opioid intracellular receptor 1 (Q60492 whole entry): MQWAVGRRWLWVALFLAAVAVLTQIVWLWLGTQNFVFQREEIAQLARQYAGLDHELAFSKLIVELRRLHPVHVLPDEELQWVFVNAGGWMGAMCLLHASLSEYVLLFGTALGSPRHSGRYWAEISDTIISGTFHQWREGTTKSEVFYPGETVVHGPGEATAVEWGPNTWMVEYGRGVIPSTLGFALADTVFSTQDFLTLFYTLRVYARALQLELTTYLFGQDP

[30] = Selectivity ratio, Ki for sigma 1 receptor in guinea pig brain homogenates to Ki for sigma 2 receptor in rat liver homogenates; assay type: tissue-based
[31] = Displacement of [3H]RHM-1 from sigma 2-type opioid receptor in rat liver homogenates; assay type: tissue-based
[32] = Partition coefficient, log P of the compound; assay type: physicochemical; conditions: octanol/water
EMT6 = assay: Binding affinity to sigma 2 receptor in mouse EMT6 cell membrane homogenates; assay type: cell membranes; conditions: tested as the 18F-labelled form
[33] = biological target: 5-hydroxytryptamine receptor 4 (Homo sapiens, UniProt Q13639); assay: Binding affinity to 5HT4 receptor
Chain of 5-hydroxytryptamine receptor 4 (Q13639 whole entry): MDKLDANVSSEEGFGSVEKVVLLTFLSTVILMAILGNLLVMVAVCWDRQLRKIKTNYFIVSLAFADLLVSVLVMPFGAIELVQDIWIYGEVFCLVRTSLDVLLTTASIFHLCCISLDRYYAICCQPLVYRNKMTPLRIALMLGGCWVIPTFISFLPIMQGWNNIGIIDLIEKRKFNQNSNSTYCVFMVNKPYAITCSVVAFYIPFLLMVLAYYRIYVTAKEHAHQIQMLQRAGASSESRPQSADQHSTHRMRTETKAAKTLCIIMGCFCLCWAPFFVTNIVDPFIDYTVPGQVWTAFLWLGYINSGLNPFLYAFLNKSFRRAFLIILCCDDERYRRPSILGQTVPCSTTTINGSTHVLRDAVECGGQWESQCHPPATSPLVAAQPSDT

[34] = biological target: T1, 5-hydroxytryptamine receptor 3A (Homo sapiens, UniProt P46098); assay: Binding affinity to 5HT3 receptor
T1 sequence (P46098 whole entry): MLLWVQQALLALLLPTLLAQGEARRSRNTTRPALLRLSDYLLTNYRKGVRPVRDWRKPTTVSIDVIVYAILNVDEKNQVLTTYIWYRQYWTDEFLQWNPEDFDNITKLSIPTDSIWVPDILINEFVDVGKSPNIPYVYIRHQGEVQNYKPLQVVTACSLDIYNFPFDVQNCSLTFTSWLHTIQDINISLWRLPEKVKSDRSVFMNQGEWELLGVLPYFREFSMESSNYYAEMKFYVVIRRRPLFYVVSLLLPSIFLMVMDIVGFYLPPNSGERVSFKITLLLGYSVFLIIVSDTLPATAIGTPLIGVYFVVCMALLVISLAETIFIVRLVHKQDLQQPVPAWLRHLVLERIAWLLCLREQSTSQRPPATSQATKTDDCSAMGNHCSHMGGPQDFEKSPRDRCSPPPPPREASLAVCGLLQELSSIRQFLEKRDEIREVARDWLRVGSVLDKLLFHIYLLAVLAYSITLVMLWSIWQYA

COc1ccc(C)cc1NC(=O)OC1CC2CCCC(C1)N2Cc1ccc(CC[18F])cc1 (configuration not stated)
Activity (Blood [1]): 0.93 % ID/g
Activity [2]: 0.22 % ID/g
Activity [3]: 0.42 % ID/g
Activity (Heart [4]): 18.49 % ID/g
Activity [5]: 0.82 % ID/g
Activity (Brain [6]): 2.12 % ID/g
Activity [7]: 0.3 % ID/g
Activity (Liver [8]): 28.5 % ID/g
Activity [9]: 0.82 % ID/g
Activity (Kidney): 10.38 % ID/g
Activity (Blood [10]): 0.99 % ID/g
Activity [11]: 6.96 % ID/g
Activity (Bone): 5.68 % ID/g
Activity [12]: 2.53 % ID/g
Activity [13]: 0.01 % ID/g
Activity [14]: 0.41 % ID/g
Activity [15]: 3.86 % ID/g
Activity [16]: 1.39 % ID/g
Activity [17]: 4.08 % ID/g
Activity [18]: 0.45 % ID/g
Activity (Muscle tissue [19]): 2.9 % ID/g
Activity (Muscle tissue [20]): 1.92 % ID/g
Activity (Liver [21]): 21.14 % ID/g
Activity [22]: 1.92 % ID/g
Activity [23]: 0.32 % ID/g
Activity (Brain [24]): 1.55 % ID/g
Activity [25]: 0.65 % ID/g
Activity (Heart [26]): 3.7 % ID/g
Activity [27]: 1.32 % ID/g
Activity [28]: 3.67 % ID/g

COc1ccc(C)cc1NC(=O)OC1CC2CCCC(C1)N2CCc1ccc(N(C)C)cc1 (configuration not stated)
Ki [29]: 1870 nM
Ratio Ki [30]: 10
Ki [31]: 195 nM
logP [32]: 3.36

C=CCN1C2CCCC1CC(OC(=O)Nc1cc(C)ccc1OC)C2 (configuration not stated)
Ki [29]: 1260 nM
Ratio Ki [30]: 15
Ki [31]: 85.9 nM
logP [32]: 2.86

COc1ccc(C)cc1C(=O)NCCCCN1CCc2cc(OO)c(OO)cc2C1
Ki [29]: 3080 nM
Ki [31]: 10.3 nM

COc1ccc(C)cc1NC(=O)OC1CC2CCCC(C1)N2Cc1cccnc1 (configuration not stated)
Ki [29]: 2350 nM
Ratio Ki [30]: 13
Ki [31]: 184 nM
logP [32]: 2.7

COc1ccc(C)cc1NC(=O)OC1CC2CCCC(C1)N2Cc1ccncc1 (configuration not stated)
Ki [29]: 1560 nM
Ratio Ki [30]: 3
Ki [31]: 522 nM
logP [32]: 2.94

COc1ccc(C)cc1NC(=O)OC1CC2CCCC(C1)N2CCF (configuration not stated)
Ki [29]: 2000 nM
Ratio Ki [30]: 14
Ki [31]: 143 nM
logP [32]: 2.85

COc1ccc(C)cc1NC(=O)OC1CC2CCCC(C1)N2Cc1ccc(CCF)cc1 (configuration not stated)
Ki [29]: 1710 nM
Ratio Ki [30]: 2090
Ki [31]: 0.82 nM
Activity (EMT6): 2 nM

COc1ccc(C)cc1NC(=O)OC1CC2CCCC(C1)N2Cc1ccccc1 (configuration not stated)
Ki [33]: > 1000 nM
Ki [31]: 3.1 nM
Ki [34]: > 1000 nM

COc1ccc(C)cc1NC(=O)OC1CC2CCCC(C1)N2Cc1ccc(N(C)C)cc1 (configuration not stated)
Ki [29]: 1440 nM
Ratio Ki [30]: 557
Ki [31]: 2.58 nM
logP [32]: 3.02

CCn1c(=O)n(C(=O)NC2CC3CCC(C2)N3C)c2ccccc21 (configuration not stated)
Ki [29]: 6300 nM
Ki [33]: 13 nM
Ki [31]: 32 nM
Ki [34]: 1 nM

O=C(CCCN1CCC(O)(c2ccc(Cl)cc2)CC1)c1ccc(F)cc1 [HALOPERIDOL]
logP [32]: 3.36

COc1ccc(C)cc1NC(=O)OC1CC2CCCC(C1)N2Cc1ccc(F)nc1 (configuration not stated)
Ki [29]: 2510 nM
Ratio Ki [30]: 4
Ki [31]: 572 nM
logP [32]: 3.21

COc1ccc(C)cc1NC(=O)OC1CC2CCCC(C1)N2Cc1ccc(SC)cc1 (configuration not stated)
Ki [29]: 2020 nM
Ki [31]: 8190 nM
logP [32]: 3.92

COc1ccc(C)cc1NC(=O)OC1CC2CCCC(C1)N2CCc1ccc(CCF)cc1 (configuration not stated)
Ki [29]: 2630 nM
Ratio Ki [30]: 10
Ki [31]: 276 nM
logP [32]: 3.69

COc1ccc(CCN2C3CCCC2CC(OC(=O)Nc2cc(C)ccc2OC)C3)cc1 (configuration not stated)
Ki [29]: 447 nM
Ratio Ki [30]: 4
Ki [31]: 126 nM
logP [32]: 3.22

COc1ccc(CN2C3CCCC2CC(OC(=O)Nc2cc(C)ccc2OC)C3)cc1 (configuration not stated)
Ki [29]: 323 nM
Ratio Ki [30]: 8
Ki [31]: 40.7 nM
logP [32]: 3.3
